Hits are enriched below; roughly 4.2% of the tested compounds scored in any of these assays.
KCNQ1 pot: potentiates or activates the human KCNQ1 potassium channel | 0.35% of 310,000 active | AID 2648 | B-score at 10 µM | CHO-K1 KCNQ1, thallium flux FluxOR fluorescence; hits give high values;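 active means fluorescence ratio B-score, a plate-corrected score, at least three library SD, with initial intensity B-score within 5 SD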
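System: Stable KCNQ1 CHO-K1 line | Incubation: 90 min dye loading and 20 min compound exposure, both at room temperature | Measure: Ratio B score | Medium: Assay buffer for compound exposure, DMSO matched across wells | Compound dosing: Single-concentration screen | Probe or stimulus: K+/Tl+ depolarizing stimulus | Measured by: Kinetic FluxOR fluorescence, 10 s baseline plus 110 s post-stimulus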
AI-2 QS modul: Vibrio harveyi AI-2 quorum sensing modulation. activity change, % at 7.5 µM. 0.4% of 300,000 active. AID 2094. Vibrio harveyi JMH597 AI-2 luminescence/OD600 ratio, 9 h; hits give low values; strain lacks LuxN and CqsS sensors; 0 = neutral-control median; in the data active means activity change below about -75%, passing the limit was not always enough; inconclusive means no clear call, values can overlap the other calls;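 further: luminescence divided by OD600 gain over 9 h not by final OD600 alone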
SUMO Mot1 rescue: inhibitors of SUMOylation pathway: yeast Mot1-301 growth rescue; S. cerevisiae Mot1-301 growth rescue, ATP luminescence, 38.5C; percent above DMSO median, 100 means doubled; growth rescue, % at 18.8 µM; 1% of 320,000 active; AID 2716;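 active means every valid replicate shows activation above 250% relative to neutral control wells; inactive means the rest, any valid replicate at or below 250%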;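 further: OY570 slx delta 5 strain wells were the positive control but not used for scaling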
hERG rescue: shields human hERG channel from block by proarrhythmic agents. Q12809. CHO-hERG, FluxOR thallium flux, dofetilide IC70 present. activation (rescue from dofetilide block), less the hit threshold, % at 10 µM. 0.51% of 310,000 active;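 active means activation above the mean of controls blocked by dofetilide plus 5 SD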;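 further: thallium influx through hERG after potassium depolarization seen as dye fluorescence rise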
KCC2 mod: modulators of human KCC2 chloride dependent transport; B-score of Tl+ flux slope (higher = more flux/activation; lower = inhibition) at 10 µM; 2.2% of 190,000 active; KCC2 cells, thallium flux FluoZin-2 fluorescence; Q9H2X9; AID 1456;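 active means thallium flux slope and its plate-corrected score both differing from the plate sample mean at a set confidence after two filtering rounds, in either direction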;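 further: slope of fluorescence scaled to starting intensity during 10 to 20 s after thallium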
KCNQ1 inh: human KCNQ1 channel inhibition | P51787 | CHO-K1 KCNQ1, FluxOR thallium flux fluorescence; hits give high values | B-score at 10 µM | 1.3% of 310,000 active | AID 2642;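 active means compounds whose thallium flux B-score, printed positive for inhibition, exceeds three library SD while starting fluorescence stays within three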;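 further: channel opened by potassium depolarization with thallium stimulus after 20 min compound exposure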
KCNQ1 inh valid: reconfirmed blocker of the human KCNQ1 potassium channel; shares compounds with KCNQ1 inh; KCNQ1 cell line, FluxOR thallium flux fluorescence; inhibition, % at 10 µM; 93% of 1,600 active; AID 588353;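 active means primary screen active, with duplicate mean exceeding buffer control mean plus 3 SD of buffer wells, cut at about 28% in these data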;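 further: 0% = buffer control ratio and 100% = XE991 inhibitor control ratio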
CHO Tl flux: activity in parental CHO cells lacking KCNQ1; shares compounds with KCNQ1 inh; AID 588366; parental CHO-K1, FluxOR thallium flux fluorescence ratio; hits give low values; zero means no signal rise above baseline; fluorescence ratio (Tl flux) at 10 µM; 21% of 1,600 active;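 active means mean of duplicate thallium-flux fluorescence ratios in parental host cells more than 5 SD below the buffer control mean, cut at about 0.38 in these data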;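 further: ratio is peak minus minimum fluorescence divided by baseline fluorescence; actives read low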
KCNQ2 inh: selectivity of KCNQ1 inhibitors: inhibition of rat KCNQ2 channel | inhibition, % at 10 µM | AID 651746 | KCNQ2 cells, FluxOR thallium flux fluorescence | 71% of 1,600 active | shares compounds with KCNQ1 inh;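 active means mean percent inhibition of the KCNQ2 thallium signal more than 5 SD above the buffer-only control wells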;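 further: KCNQ2 expressed in CHO cells; 0% = buffer control wells and 100% = XE-991 inhibitor control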
KCNQ1 KCNE1 spec: KCNQ1 inhibitor that also blocks human KCNQ1/KCNE1 channel; AID 652147; KCNQ1/KCNE1 cells, FluxOR thallium flux fluorescence; inhibition, % at 10 µM; shares compounds with KCNQ1 inh; 77% of 1,600 active;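 active means mean percent inhibition of duplicate wells above the buffer-only control mean plus 3 SD of those controls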;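 further: 0% = buffer only wells and 100% = XE-991 inhibitor control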
The depositor's hits bear a star; i = inactive; ? = inconclusive; . = no result shown; + = active, no number.

SMILES | KCNQ1 pot | AI-2 QS modul | SUMO Mot1 rescue | hERG rescue | KCC2 mod | KCNQ1 inh | KCNQ1 inh valid | CHO Tl flux | KCNQ2 inh | KCNQ1 KCNE1 spec
Cn1nc(C(=O)NC2CCCCC2)c2c1-c1ccccc1SC2 | i | 19 | 0 | -15 | . | i | . | . | . | .
Cc1cc(C)cc(OCC(=O)O/N=C(\N)c2ccccn2)c1 | i | ? | 1 | -4 | -2.3 | i | . | . | . | .
CN(C)S(=O)(=O)c1cccc2nsnc12 | i | 11 | -7 | -1 | . | i | . | . | . | .
Cc1cc(OCCn2ccnc2)ccc1C(C)C | i | 19 | . | -10 | 0.78 | 6* | 0 | 0.51 | 64%* | 42%*
CC(C)CNC(=O)c1cccc(NC(=O)Cc2ccc(Cl)cc2)c1 | i | 18 | 3 | -1 | -0.72 | i | . | . | . | .
COc1ccc(C)cc1NC(C)C(=O)NC(=O)NC1CCCCC1 (stereo not given) | . | . | -4 | . | . | . | . | . | . | .
FC(F)Sc1ccc(NC(=S)NC2CCCCC2)cc1 | i | -29 | 2 | -20 | 0.74 | 10* | 78* | 0.53 | i | 36%*
Nc1nc(-c2ccc(NC(=O)c3ccco3)cc2)cs1 | i | 2 | 3 | -13 | . | i | . | . | . | .
O=C(NCC1CCCO1)c1ccc(NC(=O)c2cccc([N+](=O)[O-])c2)cc1 (stereo not given) | i | 2 | -5 | -2 | . | i | . | . | . | .
CCOC(CNC(=O)C1CCN(S(=O)(=O)c2ccc3nc4c(c(C(=O)O)c3c2)CCCCC4)CC1)OCC | i | 10 | -2 | -2 | . | i | . | . | . | .
CC(=O)N1CCc2cc(S(=O)(=O)CCC(=O)NCCc3ccccc3)ccc21 | i | 20 | 197 | -2 | . | i | . | . | . | .
CCN(CC)CCCOC(=O)c1ccc(OC)cc1O | i | 19 | 13 | -15 | -3.7 | i | . | . | . | .
O=C(NCC(c1ccco1)N1CCc2ccccc2C1)c1cccc([N+](=O)[O-])c1 (stereo not given) | i | 9 | 1 | -20 | . | i | . | . | . | .
CCn1cc(C(=O)N[C@@H](CCSC)C(=O)NCCCN2CCOCC2)c(=O)c2cc3c(cc21)OCO3 | i | 2 | 11 | -7 | . | i | . | . | . | .
CCOC(=O)C1CCN(C2=C(NS(=O)(=O)c3ccc(Cl)cc3)C(=O)c3ccccc3C2=O)CC1 | i | 18 | 8 | -16 | 0 | 6* | 124* | 0.32* | 135%* | 182%*
CCC(NC(=O)c1ccccc1NC(=O)c1ccco1)C(=O)O (stereo not given) | i | 14 | 4 | -2 | -0.065 | i | . | . | . | .
COc1ccc2noc3c2c1C(=O)c1ccccc1-3 | i | 21 | 371 | -50 | . | 23* | + | 0.0045* | i | i
CCn1cc(C(=O)NCCCOC)c(=O)c2cc(S(=O)(=O)N(C)C3CCCCC3)ccc21 | i | 23 | -28 | -11 | -0.32 | i | . | . | . | .
Cc1ccccc1CN1CCN(C(=O)c2cccc3ccccc23)CC1 | i | 13 | 8 | -11 | . | i | . | . | . | .
CCOC(=O)c1cn[nH]c1NC(=S)Nc1ccc(Cl)cc1 | i | 14 | 10 | -13 | -0.3 | 13* | 78* | 0.55 | 76%* | 54%*
CCCCN(C)CCNC(=O)CN1C(=O)CSc2ccc(S(=O)(=O)N3CCCC3)cc21 | i | 27 | 11 | -5 | . | i | . | . | . | .
COc1ccccc1NC(=O)CCc1nnc2ccc(N3CCN(C)CC3)nn12 | i | 5 | -11 | -6 | . | i | . | . | . | .
COc1ccc(-c2csc3ncnc(N4CCN(c5ccccc5Cl)CC4)c23)cc1 | i | 38 | 13 | -11 | . | 9* | 105* | 0.38* | 96%* | 90%*
S=C(NCCc1ccccc1)Nc1cccc2cnccc12 | i | 27 | . | -16 | 0.62 | 7* | 29* | 0.54 | i | i
CC(=O)Nc1ccc(NC(=O)COC(=O)c2cc([N+](=O)[O-])ccc2N2CCOCC2)cc1 | i | 18 | 0 | -4 | . | i | . | . | . | .
SMILES | KCNQ1 pot | AI-2 QS modul | SUMO Mot1 rescue | hERG rescue | KCC2 mod | KCNQ1 inh | KCNQ1 inh valid | CHO Tl flux | KCNQ2 inh | KCNQ1 KCNE1 spec
NC(=O)[C@H]1CC2(CC(c3cccc(NC(=O)[C@H]4CCC(=O)N4)c3)=NO2)CN1C(=O)c1cc([N+](=O)[O-])cc([N+](=O)[O-])c1 (stereo not given in full) | i | 16 | 4 | 0 | 0.75 | i | . | . | . | .
COc1ccc(OC)c(NC(=O)Cc2coc3ccc(C)cc23)c1 | i | 14 | 2 | -6 | -0.024 | i | . | . | . | .
CSCCC(NS(=O)(=O)c1cccc(C(F)(F)F)c1)C(=O)Nc1ccccc1N1CCCC1 (stereo not given) | i | 20 | 57 | -8 | . | i | . | . | . | .
O=C(Nc1ccccc1N1CCCCC1)c1ccccc1F | i | 13 | -24 | -7 | . | 6* | 102* | 0.37* | 76%* | 144%*
CCCCNC(=S)Nc1ccc(Oc2ccccc2)cc1 | i | -18 | 6 | -22 | 0.78 | 6* | 39* | 0.54 | i | 68%*
O=C(Nc1nc(-c2ccccc2)c(C(=O)c2ccccc2)s1)c1ccc(S(=O)(=O)N2CCCCC2)cc1 | i | 24 | -24 | -14 | 0.56 | 8* | 83* | 0.51 | i | 112%*
Oc1ccc(-c2nc3ccccc3nc2-c2ccccc2)cc1 | i | -3 | -18 | -13 | . | 7* | 84* | 0.38* | 71%* | 110%*
CCOc1ccc2oc(C(=O)N(CCOC)c3c(N)n(CC(C)C)c(=O)[nH]c3=O)c(C)c2c1 | . | . | 14 | . | . | . | . | . | . | .
O=C(Cn1cnc2ccccc2c1=O)N1CCN(c2ccccc2)CC1 | i | 19 | 8 | -10 | -0.58 | 7* | 0 | 0.46 | i | i
COc1ccc(NC(=O)c2sc3ncnc(N4CCN(c5ccccn5)CC4)c3c2C)cc1Cl | i | 6 | 55 | -19 | . | 8* | 80* | 0.4 | 97%* | 108%*
O=S(=O)(c1ccccc1)N1c2cc(Cl)ccc2Oc2nc3ccccc3nc21 | i | -6 | 12 | -8 | -0.84 | 8* | 109* | 0.36* | 100%* | 146%*
COC(=O)C(C)Oc1ccc(-c2nccc(-c3ccccn3)n2)cc1 (stereo not given) | i | -7 | 52 | -5 | . | i | . | . | . | .
O=C(CC1SC(=Nc2ccccc2)N(CCCO)C1=O)Nc1ccc(Cl)cc1 (stereo not given) | i | 31 | 163 | -26 | 0.091 | 9* | 72* | 0.51 | 78%* | 110%*
CCC(C)c1ccc(O)c(NC(=S)NC(=O)c2cccnc2)c1 (stereo not given) | i | -36 | 0 | 3 | 0.66 | i | . | . | . | .
Cc1ccc(NC(=O)CSCC(=O)N2CCN(Cc3ccc4c(c3)OCO4)CC2)cc1 | i | 13 | -4 | -6 | . | i | . | . | . | .
